Laboratory results as given in ChEMBL document CHEMBL1154944, “Azole-based inhibitors of AKT/PKB for the treatment of cancer” (Bioorg Med Chem Lett, 2010).

Tests used:
[1] = target: T1, RAC-alpha serine/threonine-protein kinase (Homo sapiens, UniProt P31749); experiment: Inhibition of AKT1 after 10 mins by [gamma33]ATP assay
[2] = Inhibition of PKA
[3] = target: Cyclin-dependent kinase 2 (Homo sapiens, UniProt P24941); experiment: Inhibition of CDK2
U-87MG ATCC = experiment: Selectivity ratio of IC50 for AKT1 in human U87MG cells to IC50 for AKT1; type: cell-based
[4] = target: T1, RAC-alpha serine/threonine-protein kinase; experiment: Inhibition of human AKT1 in human U87MG cells assessed as PRAS40 phosphorylation after 1 hr by ELISA; type: cell-based, U-87MG ATCC
Summary of the method: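 U-87 MG cells in 5% FBS incubated with inhibitor in threefold serial dilutions for 1 h at 37 °C, then lysed. Phospho-PRAS40 (Thr246) quantified by ELISA and normalized to total PRAS40. Mean ± SD where three or more measurements.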

[5] = Half life in Sprague-Dawley rat at 2 mg/kg, iv; type: ADME, organism-based; set-up: dose 2 mg/kg, route intravenous; conditions: in vivo
Summary of the method: (§1)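 Male Sprague Dawley rats (n = 3) given 2 mg/kg intravenously in DMSO.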

[6] = Clearance in Sprague-Dawley rat at 2 mg/kg, iv; type: ADME, organism-based; set-up: dose 2 mg/kg, route intravenous; conditions: in vivo; summary of the method: as §1
[7] = Volume of distribution at steady state in Sprague-Dawley rat at 2 mg/kg, iv; type: ADME, organism-based; set-up: dose 2 mg/kg, route intravenous; conditions: in vivo, read-out: Vdss; summary of the method: as §1
[8] = Oral bioavailability in Sprague-Dawley rat at 5 mg/kg; type: ADME, organism-based; conditions: in vivo
Summary of the method: (§2)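 Male Sprague Dawley rats (n = 3) given 5 mg/kg orally in 2% HPMC, 1% Tween 80, pH 2.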

[9] = Cmax in Sprague-Dawley rat at 5 mg/kg, po; type: ADME, organism-based; set-up: dose 5 mg/kg, route oral; conditions: in vivo; summary of the method: as §2
[10] = AUC (0 to 24 hrs) in Sprague-Dawley rat at 5 mg/kg, po; type: ADME, organism-based; set-up: time < 24 hr, dose 5 mg/kg, route oral; conditions: plasma; summary of the method: as §2
Mus musculus [11] = experiment: Inhibition of HGF-stimulated AKT signaling pathway in mouse liver assessed as phosphorylated PRAS40 level at 30 mg/kg, po dosed 6 hrs prior to HGF challenge and measured after 5 mins by ELISA; type: functional
Summary of the method: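 Mice (n = 3, female) dosed 30 mg/kg po in 0.1% PBS/BSA. At 6 h, HGF given by tail-vein injection. Livers harvested 5 min later, and phospho- and total PRAS40 measured by ELISA; inhibition taken from pPRAS40/total ratio. Factorial ANOVA with Dunnett's post hoc test.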

[12] = Plasma concentration in mouse at 30 mg/kg, po after 6 hrs; type: ADME, organism-based; set-up: dose 30 mg/kg, route oral
Mus musculus [13] = experiment: Toxicity in human U87MG cells xenografted CD1 nude mouse assessed as loss in body weight po QD for 18 days relative to control; type: organism-based, U-87MG ATCC; conditions: in vivo, 432 h
Summary of the method: (§3)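 10-week-old female CD1 nude mice injected sc in the flank with 5 × 10⁶ U-87 MG cells in DMEM. On day 10, randomized (n = 10) at ~200 mm³, then dosed po once daily for 18 d with supplemented diet. Tumors and body weight recorded twice weekly. Volume = length × width × height, analyzed by RMANOVA versus vehicle.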

[14] = target: Vascular endothelial growth factor receptor 2 (Homo sapiens, UniProt P35968); experiment: Inhibition of KDR
[15] = target: Mast/stem cell growth factor receptor Kit (Homo sapiens, UniProt P10721); experiment: Inhibition of cKIT
[16] = target: Cyclin-dependent kinase 1 (Homo sapiens, UniProt P06493); experiment: Inhibition of CDK1
U-87 MG = experiment: Inhibition of tumor growth in human U87MG cells xenografted in CD1 nude mouse assessed as tumor volume po QD for 18 days relative to control; type: functional, organism-based; conditions: U-87MG ATCC; summary of the method: as §3
[17] = Cytotoxicity against human U87MG cells after 3 days by alamar blue assay; type: functional, cell-based, U-87MG ATCC; conditions: U-87 MG, 72 h
Summary of the method: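 U-87 MG cells seeded at 6000 cells/well in 5% FBS and treated with threefold serial dilutions for three days. Viability read by alamarBlue staining.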

[18] = Antitumor activity against human U87MG cells xenografted in CD1 nude mouse assessed as inhibition of tumor growth at 30 mg/kg, po QD for 18 days relative to control; type: functional, U-87MG ATCC; conditions: U-87 MG, 432 h, read-out: GI; summary of the method: as §3
[19] = Plasma concentration in human U87MG cells xenografted CD1 nude mouse at 30 mg/kg, po QD for 18 days measured after 3 hrs post last dose; type: ADME, organism-based, U-87MG ATCC; set-up: dose 30 mg/kg, route oral
Summary of the method: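 Female CD1 nude mice bearing U-87 MG tumors (n = 10) dosed 30 mg/kg po daily for 18 d. Plasma sampled 3 h after the last dose.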

T1 sequence (P31749 whole entry): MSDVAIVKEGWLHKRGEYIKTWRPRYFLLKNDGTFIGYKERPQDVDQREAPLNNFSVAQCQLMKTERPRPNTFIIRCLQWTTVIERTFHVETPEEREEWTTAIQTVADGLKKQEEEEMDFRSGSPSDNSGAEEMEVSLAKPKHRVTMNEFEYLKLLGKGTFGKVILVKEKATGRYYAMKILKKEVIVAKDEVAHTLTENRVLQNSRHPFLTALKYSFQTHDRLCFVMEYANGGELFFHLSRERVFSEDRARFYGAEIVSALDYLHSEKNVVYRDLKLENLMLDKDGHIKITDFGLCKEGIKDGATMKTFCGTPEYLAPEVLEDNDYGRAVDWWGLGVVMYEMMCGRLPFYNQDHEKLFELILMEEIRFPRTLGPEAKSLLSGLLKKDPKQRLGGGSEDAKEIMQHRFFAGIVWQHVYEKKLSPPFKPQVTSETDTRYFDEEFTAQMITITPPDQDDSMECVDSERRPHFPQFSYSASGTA
Chain of Cyclin-dependent kinase 1 (P06493 whole entry): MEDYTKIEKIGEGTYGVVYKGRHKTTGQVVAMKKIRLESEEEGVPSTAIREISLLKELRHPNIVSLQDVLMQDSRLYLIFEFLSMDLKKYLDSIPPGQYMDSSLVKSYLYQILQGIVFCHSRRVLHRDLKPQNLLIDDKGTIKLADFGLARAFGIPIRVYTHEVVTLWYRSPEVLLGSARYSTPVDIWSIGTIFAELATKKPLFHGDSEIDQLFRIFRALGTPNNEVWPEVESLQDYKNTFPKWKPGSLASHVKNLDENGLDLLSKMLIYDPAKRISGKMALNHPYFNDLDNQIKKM
Chain of Vascular endothelial growth factor receptor 2 (P35968 whole entry): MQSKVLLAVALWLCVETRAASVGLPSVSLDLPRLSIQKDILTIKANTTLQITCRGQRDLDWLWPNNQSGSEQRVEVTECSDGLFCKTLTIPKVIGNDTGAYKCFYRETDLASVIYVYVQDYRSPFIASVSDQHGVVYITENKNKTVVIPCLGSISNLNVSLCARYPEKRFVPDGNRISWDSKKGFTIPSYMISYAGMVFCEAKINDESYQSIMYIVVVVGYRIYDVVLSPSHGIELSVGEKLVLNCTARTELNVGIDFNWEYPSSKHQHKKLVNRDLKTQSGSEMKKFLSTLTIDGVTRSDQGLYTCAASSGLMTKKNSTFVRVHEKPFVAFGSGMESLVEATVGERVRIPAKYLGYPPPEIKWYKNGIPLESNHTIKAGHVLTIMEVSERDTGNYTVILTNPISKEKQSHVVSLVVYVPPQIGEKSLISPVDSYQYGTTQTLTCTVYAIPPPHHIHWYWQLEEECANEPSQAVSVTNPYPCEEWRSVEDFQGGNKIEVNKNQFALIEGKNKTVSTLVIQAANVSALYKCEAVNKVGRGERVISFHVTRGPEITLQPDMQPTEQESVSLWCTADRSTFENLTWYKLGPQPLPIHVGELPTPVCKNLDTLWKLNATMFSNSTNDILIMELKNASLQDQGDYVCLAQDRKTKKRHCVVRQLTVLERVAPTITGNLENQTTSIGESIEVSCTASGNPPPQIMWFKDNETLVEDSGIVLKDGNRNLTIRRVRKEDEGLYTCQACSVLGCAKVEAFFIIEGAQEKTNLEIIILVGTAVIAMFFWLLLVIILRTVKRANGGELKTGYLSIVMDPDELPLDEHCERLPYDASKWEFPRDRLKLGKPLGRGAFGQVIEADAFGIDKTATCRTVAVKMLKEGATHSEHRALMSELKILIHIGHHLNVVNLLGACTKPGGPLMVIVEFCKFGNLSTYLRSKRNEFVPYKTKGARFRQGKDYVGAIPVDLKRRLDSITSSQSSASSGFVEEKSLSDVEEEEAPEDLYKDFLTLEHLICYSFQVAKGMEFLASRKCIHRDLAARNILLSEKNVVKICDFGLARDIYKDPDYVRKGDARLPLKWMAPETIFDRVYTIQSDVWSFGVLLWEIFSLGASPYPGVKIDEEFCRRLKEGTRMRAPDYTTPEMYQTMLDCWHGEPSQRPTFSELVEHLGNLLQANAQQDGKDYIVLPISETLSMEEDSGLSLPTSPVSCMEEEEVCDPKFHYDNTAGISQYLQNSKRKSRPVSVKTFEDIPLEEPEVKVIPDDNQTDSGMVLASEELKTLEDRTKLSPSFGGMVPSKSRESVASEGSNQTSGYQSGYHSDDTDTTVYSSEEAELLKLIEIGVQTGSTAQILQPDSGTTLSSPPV
Chain of Mast/stem cell growth factor receptor Kit (P10721 whole entry): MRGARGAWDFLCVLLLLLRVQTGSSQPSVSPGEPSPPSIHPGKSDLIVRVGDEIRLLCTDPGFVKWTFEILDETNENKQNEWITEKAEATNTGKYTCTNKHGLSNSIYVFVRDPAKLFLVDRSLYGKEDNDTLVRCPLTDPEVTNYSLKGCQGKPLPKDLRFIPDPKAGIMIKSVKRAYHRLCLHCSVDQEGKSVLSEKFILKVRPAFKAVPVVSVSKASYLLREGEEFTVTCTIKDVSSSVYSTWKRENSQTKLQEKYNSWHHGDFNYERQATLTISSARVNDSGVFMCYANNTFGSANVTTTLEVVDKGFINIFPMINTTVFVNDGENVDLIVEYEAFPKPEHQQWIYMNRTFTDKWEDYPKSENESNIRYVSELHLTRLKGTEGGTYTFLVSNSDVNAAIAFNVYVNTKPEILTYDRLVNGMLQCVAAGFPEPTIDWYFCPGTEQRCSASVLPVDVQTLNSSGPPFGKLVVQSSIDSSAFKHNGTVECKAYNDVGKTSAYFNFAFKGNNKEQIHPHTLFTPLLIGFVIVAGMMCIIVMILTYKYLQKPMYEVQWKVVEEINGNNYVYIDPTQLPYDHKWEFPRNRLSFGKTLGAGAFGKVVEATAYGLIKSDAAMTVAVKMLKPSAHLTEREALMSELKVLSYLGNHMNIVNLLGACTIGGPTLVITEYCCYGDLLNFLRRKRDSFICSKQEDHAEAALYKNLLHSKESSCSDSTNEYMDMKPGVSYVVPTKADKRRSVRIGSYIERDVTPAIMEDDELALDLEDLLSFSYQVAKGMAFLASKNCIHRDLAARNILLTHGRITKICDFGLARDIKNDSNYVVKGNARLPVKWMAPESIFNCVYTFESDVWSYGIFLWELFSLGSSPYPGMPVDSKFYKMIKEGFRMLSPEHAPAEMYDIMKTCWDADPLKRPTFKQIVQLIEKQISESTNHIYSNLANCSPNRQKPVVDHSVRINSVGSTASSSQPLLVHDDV

Structure (SMILES)	IC50 [1] [µM]	IC50 [2] [µM]	IC50 [3] [µM]	IC50 [4] [µM]	further results
Cn1nc(N)c2ccc(-c3cnc(NC[C@@H](N)Cc4ccc(C(F)(F)F)cc4)s3)cc21	2.41	0.119	> 2	–	–
Cn1ncc2ccc(-c3cnc(NC[C@@H](N)Cc4ccc(C(F)(F)F)cc4)s3)cc21	0.895	0.23	–	–	–
N[C@H](CNc1ncc(-c2ccc3c(c2)CC(=O)N3)s1)Cc1ccc(C(F)(F)F)cc1	0.0183	–	0.185	0.3	Activity (Mus musculus [13]): 2%; IC50 [14]: 0.3 µM; IC50 [15]: 0.11 µM; IC50 [16]: 0.25 µM; inhibition (U-87 MG): Dose-dependent effect; IC50 [17]: 0.63 µM; half-life [5]: 4.3 h; Vd [7]: 6.8 L/kg; bioavailability [8]: 64%; Cmax [9]: 0.417 µg/mL; AUC(0-t) at 24 h [10]: 2.6 µg·h/mL; inhibition in vivo at 30 mg/kg (Mus musculus [11]): 43%; concentration at 6 h [12]: 3.5 µM; inhibition in vivo at 30 mg/kg [18]: 93%; concentration at 3 h [19]: 6.2 µM
N[C@H](CNc1ncc(-c2ccc3[nH]c(=O)oc3c2)s1)Cc1ccc(C(F)(F)F)cc1	0.008	0.326	0.138	0.5	half-life [5]: 3.8 h; clearance [6]: 1.6 L/h/kg; Vd [7]: 6.7 L/kg; bioavailability [8]: 11%; Cmax [9]: 0.068 µg/mL; AUC(0-t) at 24 h [10]: 0.348 µg·h/mL
N[C@H](CNc1ncc(-c2ccc3[nH]c(=O)sc3c2)s1)Cc1ccc(C(F)(F)F)cc1	0.027	0.143	0.285	0.92	–
Cn1c(=O)[nH]c2ccc(-c3cnc(NC[C@@H](N)Cc4ccc(C(F)(F)F)cc4)s3)cc21	0.0154	0.179	0.276	0.63	–
N[C@H](CNc1ncc(-c2ccc3c(c2)CNC3=O)s1)Cc1ccc(C(F)(F)F)cc1	0.095	0.356	> 9	6	–
Nc1noc2ccc(-c3cnc(NC[C@@H](N)Cc4ccc(C(F)(F)F)cc4)s3)cc12	0.453	0.417	> 2	–	–
N[C@H](CNc1ncc(-c2ccc3cn[nH]c3c2)s1)Cc1ccc(C(F)(F)F)cc1	0.613	0.334	> 1	–	–
N[C@H](CNc1ncc(-c2ccc3[nH]ncc3c2)s1)Cc1ccc(Cl)cc1	0.0085	0.0399	–	0.73	Ratio IC50 (U-87MG ATCC): 86
N[C@H](CNc1ncc(-c2ccc3c(c2)CCC(=O)N3)s1)Cc1ccc(C(F)(F)F)cc1	3.31	2.4	> 25	–	–
NC(=O)c1ccc(-c2cnc(NC[C@@H](N)Cc3ccc(C(F)(F)F)cc3)s2)cc1	> 3	> 3	> 10	–	–
N[C@H](CNc1ncc(-c2ccc3cn[nH]c(=O)c3c2)s1)Cc1ccc(C(F)(F)F)cc1	> 1	0.485	> 1	–	–

Now from value to compound, other results behind:

IC50 [1] [µM]	IC50 [2] [µM]	IC50 [3] [µM]	IC50 [4] [µM]	Structure (SMILES)	further results
0.404	0.187	1.07	–	N[C@H](CNc1cnc(-c2ccc3cnccc3c2)s1)Cc1ccc(C(F)(F)F)cc1	–
0.0049	0.0059	0.0124	0.43	N[C@H](CNc1ncc(-c2ccc3cnccc3c2)s1)Cc1ccc(C(F)(F)F)cc1	Ratio IC50 (U-87MG ATCC): 88; half-life [5]: 2.9 h; clearance [6]: 2.7 L/h/kg; Vd [7]: 7.1 L/kg; bioavailability [8]: 20%; Cmax [9]: 0.066 µg/mL; AUC(0-t) at 24 h [10]: 0.387 µg·h/mL; inhibition in vivo at 30 mg/kg (Mus musculus [11]): 4%; concentration at 6 h [12]: 1.5 µM
0.0116	0.0086	0.0154	0.89	Nc1cc2cc(-c3cnc(NC[C@@H](N)Cc4ccc(C(F)(F)F)cc4)s3)ccc2cn1	Ratio IC50 (U-87MG ATCC): 77
1.6	0.98	4.63	–	N[C@H](CCc1nc(-c2ccc3cnccc3c2)no1)Cc1ccc(C(F)(F)F)cc1	–
0.017	0.04	0.093	–	N[C@H](CNc1cc(-c2ccc3cnccc3c2)no1)Cc1ccc(C(F)(F)F)cc1	–
0.035	0.126	0.136	1.3	N[C@H](CNc1ncc(-c2ccc3cncnc3c2)s1)Cc1ccc(C(F)(F)F)cc1	Ratio IC50 (U-87MG ATCC): 37
0.141	0.489	> 2	–	N[C@H](CNc1ncc(-c2ccc3nnccc3c2)s1)Cc1ccc(C(F)(F)F)cc1	–
0.0032	0.0076	–	–	N[C@H](CNc1nnc(-c2ccc3cnccc3c2)s1)Cc1ccc(C(F)(F)F)cc1	–
0.085	0.133	0.348	–	N[C@H](CNc1nnc(-c2ccc3cnccc3c2)o1)Cc1ccc(C(F)(F)F)cc1	–
0.04	0.05	0.117	3.8	N[C@H](CCc1cc(-c2ccc3cnccc3c2)no1)Cc1ccc(C(F)(F)F)cc1	Ratio IC50 (U-87MG ATCC): 95
